The results in this text go back to ChEMBL document CHEMBL2093137, “WHO-TDR NTD Screening”.

SMILES strings stand for the structures. Converted amounts (≈) assume the structure as drawn.

By IC50 is commonly meant the concentration that gives 50% inhibition. For orientation: % Inhibition means the relative decrease from the control value, in per cent.

Data set [1] can be described thus: WHO-TDR: Cytotoxicity. Conditions: human, MRC5 cells. It is filed as toxicity, cell-based.
The next data set has as its system Plasmodium falciparum K1. Description: WHO-TDR: Malaria. Type of data set: functional, organism-based, Homo sapiens. Conditions: Erythrocyte. The method, boiled down:
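A diverse library of 10,000 compounds from Life Chemicals, filtered for drug-likeness and reactive groups, was screened against the intra-erythrocytic Plasmodium falciparum K1 strain in human red blood cells. Previously published standard procedures were followed, with a reference drug as positive control. Antiplasmodial potency is given as IC50.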

A further data set concerns Trypanosoma cruzi. In words: WHO-TDR: Chagas disease. Type of data set: functional, organism-based, Homo sapiens. Conditions: MRC5. The method, boiled down: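 Each IC50 reflects antiparasitic potency against intracellular amastigotes of Trypanosoma cruzi Tulahuen CL2 beta-galactosidase strain. These were cultured in MRC-5SV2 human lung fibroblasts and exposed to a 10,000-compound diverse Life Chemicals library screened according to published standard procedures with a reference drug as positive control.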

In data set [2] the test system is Trypanosoma brucei brucei. Description: WHO-TDR: Human African Trypanosomiasis (HAT). Type of data set: functional, organism-based. Conditions: Squib-427. Put shortly:
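A diverse library of 10,000 compounds from Life Chemicals, filtered for drug-likeness and reactive groups, was screened against bloodstream forms of Trypanosoma brucei Squib 427 strain in a whole-organism assay. Previously published standard procedures were followed, with reference drugs serving as positive controls. Antiparasitic potency is given as IC50.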

The subject of another data set is Leishmania infantum. Description: WHO-TDR: Leishmaniasis. It is filed as functional, organism-based, Mus musculus. The conditions noted are these: Macrophage. The method, boiled down:
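A diverse library of 10,000 compounds from Life Chemicals, filtered for drug-likeness and reactive groups, was screened against whole organisms. The targets were intracellular amastigotes of Leishmania infantum MHOM/MA(BE)/67 growing in murine peritoneal macrophages. Previously published standard procedures were followed, with a reference drug as positive control. Antiparasitic potency is given as IC50.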

Data set [3] deals with Schistosoma mansoni. Description: (§1) WHO-TDR: Schistosomiasis. Type of data set: functional. The arrangement: concentration or dose not given beside the values. Put shortly:
(§2)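 Whole-organism screen of a 10,000-compound diverse library from Life Chemicals, filtered for drug-likeness and reactive groups, against larval and/or adult worms of Schistosoma mansoni Puerto Rican strain. The assay followed previously published standard procedures, with a reference drug as positive control. Activity is reported as percent inhibition and as IC50.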

Data set [4] relates to Schistosoma mansoni. The data set is described as §1. It is filed as functional, organism-based. Put shortly: as §2
In the next data set the test system is Onchocerca lienalis. In words: WHO-TDR: Onchocerciasis. Type of data set: functional. The arrangement: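 at 12.5 µM on microfilariae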. The method, boiled down:
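Whole-organism screen of a 10,000-compound diverse library from Life Chemicals, filtered for drug-likeness and reactive groups, against microfilariae of Onchocerca ochengi or Onchocerca lienalis, used as animal-pathogen stand-ins for the human parasite. The assay followed previously published standard procedures, with reference drugs as positive controls. Activity is reported as percent inhibition and as IC50.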

Turning to `C=CCN(CC=C)S(=O)(=O)c1ccc(C(=O)Nc2nc3ccc(C(C)C)cc3s2)cc1`, the IC50 is over 11 µg/mL in data set [1]; over 11 µg/mL in the data set on Plasmodium falciparum K1; 4.48 µg/mL (≈ 9.84 µM) with Trypanosoma cruzi; over 11 µg/mL in data set [2]; over 11 µg/mL in the data set on Leishmania infantum; 5.7 µM with Schistosoma mansoni [4]. The “% Inhibition” value was 100% in the data set with Schistosoma mansoni [3] and 0% with Onchocerca lienalis.

As to `COc1ccc(N2CCCS2(=O)=O)cc1NC(=O)c1cc(Cl)ccc1OC`, the IC50 in data set [1] was over 12.3 µg/mL; with Plasmodium falciparum K1, over 12.3 µg/mL; in the data set with Trypanosoma cruzi, 5.04 µg/mL (≈ 12.3 µM); in data set [2], 4.31 µg/mL (≈ 10.5 µM); in the data set on Leishmania infantum it was 0.399 µg/mL (≈ 0.971 µM); in the data set on Schistosoma mansoni [4] it was 4.3 µM. Moreover, the “% Inhibition” value worked out at 100% in the data set on Schistosoma mansoni [3] and 13.3% in the data set with Onchocerca lienalis.

As to `O=C(Nc1cc2ccccc2cc1NC(=O)c1ccc2c(c1)OCCO2)c1ccc2c(c1)OCCO2`, the IC50 in data set [1] was over 14.5 µg/mL; with Plasmodium falciparum K1 it was over 14.5 µg/mL; in the data set on Trypanosoma cruzi it was over 14.5 µg/mL; in data set [2], over 14.5 µg/mL; in the data set on Leishmania infantum it was over 14.5 µg/mL; in the data set with Schistosoma mansoni [4], 8.8 µM. Besides, the results for the “% Inhibition” value in the data set on Schistosoma mansoni [3] and in the data set on Onchocerca lienalis were 100% and 13.3%, respectively.

As for `CN(C)CCCN(C(=O)c1cc(-c2cccs2)nc2ccccc12)c1nc2c(F)cccc2s1`, the IC50 in data set [1] was 4.21 µg/mL (≈ 8.58 µM); in the data set with Plasmodium falciparum K1, 1.2 µg/mL (≈ 2.44 µM); in the data set with Trypanosoma cruzi, 4.32 µg/mL (≈ 8.81 µM); in data set [2], 0.383 µg/mL (≈ 0.781 µM); in the data set on Leishmania infantum it was 5.12 µg/mL (≈ 10.4 µM); in the data set on Schistosoma mansoni [4] it was 4.3 µM. Besides, the “% Inhibition” value in the data set on Schistosoma mansoni [3] is 100%; with Onchocerca lienalis, 0%.

For the compound `CCN(CC)c1cc(C)nc(Nc2ccc(NC(=O)c3cccs3)cc2)n1`, the IC50 in data set [1] came out at 2.96 µg/mL (≈ 7.76 µM); with Plasmodium falciparum K1 it was 0.378 µg/mL (≈ 0.99 µM); in the data set on Trypanosoma cruzi, 0.295 µg/mL (≈ 0.773 µM); in data set [2], 0.472 µg/mL (≈ 1.24 µM); in the data set on Leishmania infantum, 3.7 µg/mL (≈ 9.71 µM); in the data set with Schistosoma mansoni [4], 4.7 µM. Moreover, the “% Inhibition” value was 100% in the data set with Schistosoma mansoni [3] and -1% in the data set on Onchocerca lienalis.

In the case of `O=C(NCc1nnnn1-c1ccc(Cl)cc1)C1c2ccccc2Oc2ccccc21`, the IC50 is over 12.5 µg/mL in data set [1]; over 12.5 µg/mL with Plasmodium falciparum K1; over 12.5 µg/mL in the data set on Trypanosoma cruzi; over 12.5 µg/mL in data set [2]; over 12.5 µg/mL with Leishmania infantum; 6.6 µM in the data set with Schistosoma mansoni [4]. The “% Inhibition” value is 100% with Schistosoma mansoni [3] and 0% in the data set with Onchocerca lienalis.

In the case of `Cc1ccc(NC(=O)CSc2nncc(=O)[nH]2)cc1Cl`, the IC50 in data set [1] is 2.55 µg/mL (≈ 8.2 µM); with Plasmodium falciparum K1, 3.64 µg/mL (≈ 11.7 µM); in the data set with Trypanosoma cruzi, 2.99 µg/mL (≈ 9.61 µM); in data set [2], 2.91 µg/mL (≈ 9.37 µM); in the data set with Leishmania infantum, over 9.32 µg/mL; in the data set on Schistosoma mansoni [4] it was 4.5 µM. In addition, the results for the “% Inhibition” value with Schistosoma mansoni [3] and in the data set with Onchocerca lienalis were 100% and 0%, respectively.

Regarding `Cn1ncc2c(N3CCOCC3)nc(NCCc3c[nH]c4ccccc34)nc21` [TDR79432], the IC50 is 3.75 µg/mL (≈ 9.93 µM) in data set [1]; 5.13 µg/mL (≈ 13.6 µM) with Plasmodium falciparum K1; 2.69 µg/mL (≈ 7.11 µM) with Trypanosoma cruzi; over 11.3 µg/mL in data set [2]; over 11.3 µg/mL with Leishmania infantum; 3.8 µM with Schistosoma mansoni [4]. Moreover, the “% Inhibition” value with Schistosoma mansoni [3] came out at 100%; in the data set on Onchocerca lienalis, 0%.

Take `CCOC(=O)c1c(NC(=O)C(C)Sc2nnc(NC(C)=O)s2)sc2c1CCCC2` (stereo not given): the IC50 in data set [1] was over 13.6 µg/mL; in the data set with Plasmodium falciparum K1, over 13.6 µg/mL; in the data set on Trypanosoma cruzi, over 13.6 µg/mL; in data set [2] it was over 13.6 µg/mL; with Leishmania infantum, over 13.6 µg/mL; in the data set with Schistosoma mansoni [4], 9.8 µM. Moreover, the “% Inhibition” value in the data set on Schistosoma mansoni [3] came out at 100%; in the data set on Onchocerca lienalis it was 0%.

For the compound `CCN(c1ccccc1)S(=O)(=O)c1ccc(C(=O)Nc2sc3c(c2C(=O)NC)CCCC3)cc1`, the IC50 in data set [1] was over 11 µg/mL; with Plasmodium falciparum K1, 7.35 µg/mL (≈ 14.8 µM); with Trypanosoma cruzi it was 5.24 µg/mL (≈ 10.5 µM); in data set [2], over 11 µg/mL; in the data set on Leishmania infantum, over 11 µg/mL; in the data set on Schistosoma mansoni [4] it was 9.9 µM. The “% Inhibition” value is on record as 100% with Schistosoma mansoni [3] and 13.3% in the data set on Onchocerca lienalis.
